By Emax is commonly meant the greatest response seen or fitted, relative to the assay's reference. Broadly, the IC50 is the midpoint of a concentration-inhibition curve.

Conditions in all cases: Aorta
Experiment [1] is described as follows: In vitro maximal vasorelaxing effect evoked on endothelium-denuded rat aortic rings in the presence of 1 uM glibenclamide. It counts as functional. The procedure, abridged:
(§1)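 Glibenclamide 1 μM was added to endothelium-denuded male Wistar rat aortic rings before the 20 mM KCl contraction. Compound was then added cumulatively in 3-fold increasing concentrations, and relaxation was expressed relative to the KCl tone. Student t test against control, P < 0.05. Mean ± standard error, 5–10 experiments.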

The nature of experiment [2]: In vitro maximal vasorelaxing effect evoked on endothelium-denuded rat aortic rings was expressed as percentage contractile tension in the presence of 60 mM KCl.
Experiment [3] in a line: In vitro maximal vasorelaxation of endothelium-denuded rat aortic rings, expressed as percentage contractile tension. It counts as functional. The procedure, abridged:
(§2)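 Thoracic aortic rings were taken from male normotensive Wistar rats (250–350 g) and equilibrated for 60 min. Rings relaxing ≥10% to ACh 10 μM after NE 1 μM precontraction were discarded. Rings were contracted with KCl 20 mM, then 3-fold increasing concentrations were added cumulatively. Efficacy is the maximal relaxation as % of KCl tone, or the response at the 0.1 mM limit concentration. Mean ± standard error of 5–10 experiments.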

Experiment [4] can be described thus: In vitro vasorelaxing effect evoked on endothelium-denuded rat aortic rings in the presence of 1 uM glibenclamide. It counts as functional, tissue-based. The procedure, abridged: as §1
Experiment [5] is filed under the species Rattus norvegicus. Nature of the experiment: In vitro vasorelaxing effect evoked on endothelium-denuded rat aortic rings expressed as half reduction of the contractile tone; The compound was ineffective. The format is functional, tissue-based.
For experiment [6], the species on record is Rattus norvegicus. Nature of the experiment: In vitro maximal vasorelaxing effect evoked on endothelium-denuded rat aortic rings was expressed as percentage contractile tension; The compound was ineffective. The format is functional, tissue-based. The procedure, abridged:
as §2

Experiment [7] is described as follows: In vitro vasorelaxing effect evoked on endothelium-denuded rat aortic rings expressed as potency significantly different from respective control. The format is functional, tissue-based.
Experiment [8] is described as follows: In vitro vasorelaxing effect evoked on endothelium-denuded rat aortic rings expressed as percentage efficacy (%) recorded in the presence of 1 uM glibenclamide.
Experiment [9] in a line: In vitro vasorelaxing effect evoked on endothelium-denuded rat aortic rings in the presence of 1 uM glibenclamide.

SMILES strings stand for the structures.

As for `CC1(C)CN(C2=CCCC2=O)c2cc(C#N)ccc2S1`, the results for the maximal effect (Emax) in [1], in experiment [2] and in experiment [3] were 100%, 18% and 95%, respectively. Moreover, the concentration for half-maximal inhibition (IC50) in [4] is 69.2 nM.
In the case of `CC1(C)CN(N2CCCC2=O)c2cc([N+](=O)[O-])ccc2S1`, the maximum response (Emax) in [3] is 91%.
The same measure, in the same setting: with `CC(=O)NN1CC(C)(C)Sc2ccc(Br)cc21` the figure was 100%.
In turn, `CC1(C)CN(N2CCCCC2=O)c2cc(Br)ccc2S1` showed an Emax in experiment [3] of 100%.
On to `CC1(C)CN(N2CCCC2=O)c2cc(Br)ccc2S1`, for which the maximum response (Emax) came to 99% in [1], 30% in experiment [2] and 100% in experiment [3]. The concentration for half-maximal inhibition (IC50) in experiment [4] was 2400 nM.
Regarding `CC(=O)N1CC(C)(C)Sc2ccc(Br)cc21`, the maximal effect (Emax) in [3] stood at 100%.
On to `CC1(C)CN(NC(=O)c2cccc(F)c2)c2cc([N+](=O)[O-])ccc2S1`, for which the values for the Emax in experiment [1], in experiment [2] and in [3] were 93%, 15% and 91%, respectively. In experiment [4], the IC50 was 302 nM.
As for `CC1(C)CN(N2CCCC2=O)c2cc(Br)ccc2S1(=O)=O`, in [3], the maximal effect (Emax) turned out to be 100%.
Turning to `CC(=O)N1CC(C)(C)Sc2ccc([N+](=O)[O-])cc21`, the NE entry in the experiment listed under Rattus norvegicus [5] and in the experiment filed under Rattus norvegicus [6] was “Ineffective” each time.
Molecule `CC1(C)Oc2ccc(C#N)cc2[C@@H](N2CCCC2=O)[C@@H]1O` [LEVCROMAKALIM] came in with a maximal effect (Emax) in experiment [3] of 100%.
Still for that read-out and setting: with `CC1(C)CN(N2CCCC2=O)c2cc(C#N)ccc2S1` the figure was 98%.
Consider `CC1(C)CN(C2=CCCC2=O)c2cc([N+](=O)[O-])ccc2S1`, for which the Emax in [1] worked out at 90%; in experiment [2], 26%; in [3] it was 98%. The IC50 in [4] was 417 nM.
The matching figures for `CC1(C)CN(C2=CCCC2=O)c2cc(C(F)(F)F)ccc2S1`: 87%, 35%, 99% and 437 nM.
`C=CCN1CC(C)(C)Sc2ccc(C(F)(F)F)cc21` came in with a maximal response (Emax) in [3] of 97%.
On to `CC1(C)CN(NC(=O)c2cccc(F)c2)c2cc(Br)ccc2S1`, for which the values for the maximal response (Emax) in experiment [1] and in experiment [3] were 58% and 95%, respectively.
The molecule `CC1(C)Sc2ccc(C(F)(F)F)cc2NC1=O` showed an IC50 in [7] of 28.2 µM. Further, in experiment [8], the maximal response (Emax) is 81%.
As to `CC(=O)NN1CC(C)(C)Sc2ccc([N+](=O)[O-])cc21`, the figures for the Emax in experiment [1], in [2] and in experiment [3] were 95%, 24% and 92%, respectively. Further, the IC50 in [4] was 93.3 nM.
The molecule `CC1(C)CN(N2CCCC2=O)c2cc(Br)ccc2[S+]1[O-]` (stereo not drawn) returned an Emax in experiment [3] of 96%.
On to `CC1(C)CN(C2=CCCC2=O)c2cc(Br)ccc2S1`, for which the maximum response (Emax) worked out at 92% in experiment [1], 28% in experiment [2] and 99% in experiment [3]. The 50% inhibitory concentration (IC50) in [9] is 525 nM.

(Values after ChEMBL document CHEMBL1145991 (J Med Chem, 2003).)
